Rows were chosen to be rich in hits. Some 4.5% of all compounds tested hit in one or more screens of this group.
OX1R antag-1: antagonists of human orexin 1 receptor (OX1R); inhibition, % at 6.6 µM; 330,000 tested, 1.8% active; OX1R-expressing cells, FRET antagonist read-out; O43613; in the data active = inhibition mostly above about 38%, no sharp cut-off; inactive = mostly below about 40%;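 note: 0% = agonist challenge alone and 100% = reference antagonist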
Target sequence (O43613 whole entry, looked up): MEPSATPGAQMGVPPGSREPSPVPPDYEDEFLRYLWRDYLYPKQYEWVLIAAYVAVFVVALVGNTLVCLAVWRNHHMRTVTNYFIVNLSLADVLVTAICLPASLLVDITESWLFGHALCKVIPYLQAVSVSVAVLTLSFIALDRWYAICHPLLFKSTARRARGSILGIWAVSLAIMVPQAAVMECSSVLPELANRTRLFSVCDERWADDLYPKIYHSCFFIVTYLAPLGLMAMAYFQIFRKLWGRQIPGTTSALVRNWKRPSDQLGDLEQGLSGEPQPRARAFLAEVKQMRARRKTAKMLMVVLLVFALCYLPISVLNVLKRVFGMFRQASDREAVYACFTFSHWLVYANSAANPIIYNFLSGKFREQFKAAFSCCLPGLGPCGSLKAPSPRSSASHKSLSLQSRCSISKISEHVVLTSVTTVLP
OX1R antag-2: blocks the human orexin 1 receptor; O43613; CHO/OX1R cells, Fluo-8 calcium fluorescence, orexin A; inhibition, % at 5 µM; 330,000 tested, 0.43% active; AID 434989;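 active = inhibition above its plate's threshold, mean inhibition of all tested compounds on the plate plus 3 SD, cut at about 37% in these data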;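 note: 0% = orexin A challenge wells and 100% = SB-334867-A antagonist wells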
TAAR1 ag: agonists of human TAAR1; Q96RJ0; CHO RD-HGA16 TAAR1, Fluo-8 calcium fluorescence; vehicle wells 0%, saturating PEA agonist 100%; activation, % at 3 µM; 360,000 tested, 0.99% active; AID 624467;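 active = activation above the mean activation of all test compounds in the run plus 3 SD, cut at about 38% in these data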
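Assay system – CHO-derived RD-HGA16 cells with stable Gα16 and human TAAR1 · Compound dosing – one-point dosing at 3 µM (nominal) · Incubation – 17-24 h seeding, 75 min 37 °C dye, 30 min RT · Measured by – kinetic Fluo-8 calcium fluorescence · Control set – DMSO vehicle as 0%, PEA at EC100 as 100% · Repeats – single well for each compound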
GPR7 antag: blocks human GPR7 receptor signaling | GPR7-expressing cells, fluorescence antagonist assay | P48145 | 290,000 tested, 1.1% active | inhibition, % at 4.4 µM; in the data active = inhibition above about 16%, passing the limit was not always enough;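 note: cells stimulated with the agonist NPW; 0% = agonist with vehicle and 100% = vehicle without agonist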
CHO parental Ca: counter-screen: ATP calcium response change in parental CHO cells; inhibition, % at 5.6 µM; 330,000 tested, 0.63% active; parental CHO-K1, ATP-induced calcium, Fluo-8 fluorescence;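 active = inhibition above that plate's mean sample inhibition plus 3 SD, cut at about 26% in these data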;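 note: 0% = ATP-challenged DMSO wells and 100% = DMSO wells without ATP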
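Test system: parental CHO cells; detection: calcium-sensitive Fluo-8 fluorescence; evaluation: percent inhibition of calcium signal; also added: ATP as calcium-mobilizing challenge; repeats: one well per compound; control set: ATP-challenged DMSO wells low, unchallenged DMSO wells high; compound: single nominal dose of 5.6 µM per compound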
TAAR1 antagonist: antagonists of human TAAR1; CHO RD-HGA16 TAAR1, Fluo-8 calcium fluorescence, antagonist; 360,000 tested, 1.5% active; AID 624466; Q96RJ0; inhibition, % at 3 µM;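 active = inhibition above a per-plate cutoff, the mean inhibition of test compounds on that plate plus 3 SD, cut at about 49% in these data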;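 note: 0% = DMSO plus EC80 beta-PEA response and 100% = DMSO alone without agonist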
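Test system – hTAAR1-expressing CHO RD-HGA16 cells, Gα16-coupled · Also added – β-PEA at EC80 concentration, post-compound challenge · Compound – 3 µM, single point · Incubation – dye loading 75 min at 37 °C, then 30 min room temperature · Measured by – Fluo-8 intracellular calcium dye fluorescence, real-time kinetic reads · Benchmarks – vehicle and agonist controls · Replicates – singlicate, one well per test compound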
* = called active by the depositor; . = not tested or not shown.

SMILES	OX1R antag-1	OX1R antag-2	TAAR1 ag	GPR7 antag	CHO parental Ca	TAAR1 antagonist
Cc1cccc(C)c1NC(=O)C(c1ccc(-c2ccccc2)cc1)n1c(=O)c(-c2cc3ccccc3[nH]2)nc2ccccc21 (stereo not drawn)	.	.	2.4	.	.	-1.2
CC1=NN(c2ccccc2)C(c2ccco2)C1 (stereo not drawn)	.	.	0.3	.	.	-3.3
O=C(COC(=O)c1cc(=O)[nH]c2ccccc12)Nc1ccc(F)cc1	5.2	-4.9	2.1	.	-8.8	11.8
C=CCSc1nnc(-c2cc3c(-c4ccccc4)nn(C)c3s2)n1C	74.9*	-4.0	12.1	-6.0	-29.4	0.9
CC(=O)/C=C1\N(C)c2ccc(C)cc2C1(C)C	22.3	6.3	-1.5	-6.8	38.1*	-1.0
COc1ccc(SC[C@H](Cc2ccccc2)N2CC[C@@H](C)CCC2=O)cc1	9.9	24.5	15.6	.	-18.3	34.9
CCCCN(C)CCNC(=O)C1CCN(S(=O)(=O)c2cccc3nsnc23)CC1	48.7*	-2.8	-0.1	-9.1	-12.4	-12.6
COc1ccccc1OCCn1cc(C(=O)c2ccco2)c2ccccc21	21.5	0.2	10.1	9.5	-23.6	45.3
CC(C)CC(NC(=O)OCc1ccccc1)C(=O)NCC(=O)NCC(=O)OCc1ccccc1 (stereo not drawn)	.	.	0.9	.	.	-15.2
O=C(NCC1CCN(C(=O)C(=O)c2cc3ccccc3o2)CC1)c1ccc2c(c1)OCC2	.	.	3.7	.	.	-28.7
CCOC(=O)C1(CC2CCCCO2)CCN(Cc2nccn2-c2cccc(C)c2)CC1 (stereo not drawn)	16.1	-25.4	1.0	19.4*	-14.3	-25.0
O=C(COc1ccccc1/C=C1\SC(=S)NC1=O)Nc1ccc(F)cc1	57.2*	16.8	-0.7	.	10.9	41.3
CC1Cc2ccccc2N1C(=O)C1CCCN(S(=O)(=O)c2cccc3cccnc23)C1 (stereo not drawn)	58.1*	-5.7	2.8	-9.5	-16.9	3.0
O=C(Nc1nccs1)[C@@H]1CCCN1S(=O)(=O)c1ccc(Cl)cc1	32.2	15.4	1.5	.	-12.2	-17.1
Cc1ccc(NC(=O)c2ccc3c(c2)C(=O)N(CC2CCCO2)C3=O)cc1C (stereo not drawn)	31.3	-23.2	6.8	6.8	-18.6	24.4
COc1ccccc1NS(=O)(=O)c1cc(NC(=O)c2ccc(Cl)nc2)ccc1Cl	18.9	6.8	18.1	8.2	-4.2	55.8*
O=C(COC(=O)C1CCN(S(=O)(=O)c2ccc(Cl)c(C(F)(F)F)c2)CC1)NCc1ccco1	18.0	-19.2	1.3	.	41.6*	8.0
C=CCOc1ccc(C=CC(=O)c2c(O)c(OC)c(OC)c(OC)c2OC)cc1	.	.	2.4	.	.	68.7*
CCc1cc2c(=O)[nH]c(Cc3ccccc3)nc2s1	23.9	-9.4	13.6	-16.8	42.7*	3.4
Cc1ccc(S(=O)(=O)NNC(=O)Nc2ccc(Cl)c(Cl)c2)cc1	194.2*	-6.6	3.2	-0.7	21.9	2.0
Cc1c(Cl)cnc(NC(=O)COC(=O)c2ccc([N+](=O)[O-])s2)c1Cl	62.9*	-20.2	-0.3	-8.6	-14.1	4.7
COc1ccc2nc(C)cc(N/N=C/c3cccc(OC)c3O)c2c1	1.5	-32.4	-0.5	-13.9	-26.2	-8.1
O=C(c1cc(COc2ccc3ncccc3c2)on1)N1CCCC(O)C1 (stereo not drawn)	29.4	-7.7	5.1	-15.0	-2.9	-32.1
C=CCN=C1NC(c2ccccc2C(F)(F)F)C(C(=O)OC)=C(C)N1Cc1cccc(C(F)(F)F)c1 (stereo not drawn)	.	.	1.5	.	.	-8.1
COC(=O)C(CC(C)C)N(Cc1cc(OC)cc(OC)c1)S(=O)(=O)c1ccccc1Br (stereo not drawn)	29.0	32.3	3.8	.	-19.4	15.3
CCCCn1c(=O)nc2n(-c3ccccc3)c3ccccc3cc-2c1=O	31.1	-42.9	2.3	-0.7	-25.6	-0.4
CC(C)(C)n1cnc2cc(NS(=O)(=O)c3ccc(Br)cc3)ccc21	59.4	59.5*	18.2	0.3	58.0*	24.5
COc1ccccc1N1CCN(c2ccc(N3C(=O)CCC3=O)cc2[N+](=O)[O-])CC1	54.4	11.1	5.2	-13.2	57.3*	8.8
